The values that follow come from ChEMBL document CHEMBL3120154, “2-[N-Alkyl(R-phenyl)-aminomethyl]-3-phenyl-7-trifluoromethylquinoxalines as anticancer agents inhibitors of folate enzymes” (Eur J Med Chem, 2014).

Assay [1] deals with SF-268. The assay can be described thus: Cytotoxicity against human SF268 cells assessed as cell growth at 10^-4 M after 48 hrs by alamar blue assay relative to untreated control. The following applies: SF-268, 48 h, read-out: Activity. It is filed as functional. An outline of the steps:
(§1)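 Three-cell-line prescreen at NCI. Each line was seeded and pre-incubated, then given a single concentration (10^-4 or 10^-5 M) and incubated for 48 h. The end-point was alamar blue. The value is percent growth of treated cells versus untreated control cells, with negative numbers indicating cell kill.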
In general terms: Resazurin is reduced to fluorescent resorufin, in cell work by metabolically active cells.

In assay [2] the test system is NCI-H460. The assay can be described thus: Cytotoxicity against human NCI-H460 cells assessed as cell growth at 10^-4 M after 48 hrs by alamar blue assay relative to untreated control. It is filed as functional. Conditions: NCI-H460, 48 h, read-out: Activity. An outline of the steps: (§2)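 Three-cell-line prescreen. Each line was inoculated and preincubated on a microtiter plate, then the agent was added at a single concentration (10^-4 or 10^-5 M) and incubated 48 h. Endpoint was measured with alamar blue, and growth is reported as a percentage of untreated control cells.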

The test system of assay [3] is MCF7. Kind of assay: Cytotoxicity against human MCF7 cells assessed as cell growth at 10^-4 M after 48 hrs by alamar blue assay relative to untreated control. Type of assay: functional. Conditions: MCF7, 48 h, read-out: Activity. An outline of the steps:
as §2

The target in another assay is T1, Dihydrofolate reductase (Homo sapiens, UniProt P00374).
T1 sequence (P00374 whole entry): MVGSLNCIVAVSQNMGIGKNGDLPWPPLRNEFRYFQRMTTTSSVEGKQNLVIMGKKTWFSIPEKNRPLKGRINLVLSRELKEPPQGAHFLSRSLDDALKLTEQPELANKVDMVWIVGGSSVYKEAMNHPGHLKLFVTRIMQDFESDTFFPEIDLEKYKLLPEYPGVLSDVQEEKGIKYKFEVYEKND
The assay can be described thus: Competitive inhibition of human dihydrofolate reductase by spectrophotometry.

The target in assay [4] is Dihydrofolate reductase (Homo sapiens) (UniProt P00374). The assay can be described thus: Competitive inhibition of human dihydrofolate reductase at 10 uM by spectrophotometry.
The test system of assay [5] is NCI-H460. The assay can be described thus: Cytotoxicity against human NCI-H460 cells assessed as cell growth at 10^-5 M after 48 hrs by alamar blue assay relative to untreated control. Type of assay: functional. The following applies: NCI-H460, 48 h, read-out: Activity. An outline of the steps:
as §2

Assay [6] deals with SF-268. Kind of assay: Cytotoxicity against human SF268 cells assessed as cell growth at 10^-5 M after 48 hrs by alamar blue assay relative to untreated control. It is filed as functional. The following applies: SF-268, 48 h, read-out: Activity. The procedure, abridged:
as §1

Assay [7] concerns MCF7. The assay can be described thus: Cytotoxicity against human MCF7 cells assessed as cell growth at 10^-5 M after 48 hrs by alamar blue assay relative to untreated control. Type of assay: functional. The following applies: MCF7, 48 h, read-out: Activity. An outline of the steps:
as §2

For the next assay, the target named is Thymidylate synthase (Homo sapiens, UniProt P04818). The assay can be described thus: Competitive inhibition of human thymidylate synthase by spectrophotometry.

SMILES strings stand for the structures. The source made the active and inactive calls. The rule behind the calls is not given here.

For orientation: Ki means the dissociation constant of the complex between target and ligand, obtained from inhibition or displacement. Consider `CN(Cc1nc2cc(C(F)(F)F)ccc2nc1-c1ccccc1)c1ccc(F)cc1`, for which the growth at 100 µM with SF-268 [1] was determined as 125%; with NCI-H460 [2], 119%; with MCF7 [3] it was 180%. Affinity on Dihydrofolate reductase was put at a Ki of 5 µM.

Consider `CCN(Cc1nc2cc(C(F)(F)F)ccc2nc1-c1ccccc1)c1ccc(OC)cc1`, for which the growth at 100 µM came to 89% in the assay on SF-268 [1], 63% with NCI-H460 [2] and 54% with MCF7 [3]. At Dihydrofolate reductase, this molecule showed an inhibitory constant (Ki) of 7 µM.

As to `CCOC(=O)CC[C@H](NC(=O)c1ccc(N(CC)Cc2nc3cc(C(F)(F)F)ccc3nc2-c2ccccc2)cc1)C(=O)OCC`, at Dihydrofolate reductase, the affinity, expressed as Ki, was 4 µM.

Turning to `CCOC(=O)Cc1ccc(N(C)Cc2nc3cc(C(F)(F)F)ccc3nc2-c2ccccc2)cc1`, the growth at 100 µM in the assay with SF-268 [1] was found to be 107%; with NCI-H460 [2], 125%; in the assay with MCF7 [3], 105%. In [4], the inhibition result was “inactive”.

Regarding `CCN(Cc1nc2cc(C(F)(F)F)ccc2nc1-c1ccccc1)c1ccc(F)cc1`, the growth at 10 µM in the assay on NCI-H460 [5] was found to be 92%; in the assay on SF-268 [6] it was 102%; in the assay with MCF7 [7], 103%. Further, at Dihydrofolate reductase, the Ki came to 3 µM.

In the case of `CCN(Cc1nc2cc(C(F)(F)F)ccc2nc1-c1ccccc1)c1ccc(OC(F)(F)F)cc1`, the growth at 100 µM with SF-268 [1] came to 85%; in the assay on NCI-H460 [2], 83%; in the assay on MCF7 [3], 61%. On Dihydrofolate reductase, this molecule displayed an inhibitory constant (Ki) of 5 µM.

For `COc1cc(N(C)Cc2nc3cc(C(F)(F)F)ccc3nc2-c2ccccc2)cc(OC)c1OC`, the growth at 100 µM was found to be 97% in the assay with SF-268 [1], 77% with NCI-H460 [2] and 61% with MCF7 [3]. Besides, the affinity on Dihydrofolate reductase, expressed as Ki, was 5 µM.

Turning to `C#CCN(Cc1nc2cc(C(F)(F)F)ccc2nc1-c1ccccc1)c1ccc(OC)c(OC)c1`, the growth at 100 µM in the assay with SF-268 [1] was found to be 109%; with NCI-H460 [2], 80%; in the assay on MCF7 [3] it was 119%. Also, the inhibitory constant (Ki) on Dihydrofolate reductase was determined as 3 µM.

As for `CN(Cc1nc2cc(C(F)(F)F)ccc2nc1-c1ccccc1)c1ccc(F)c(F)c1`, the growth at 10 µM was found to be 88% in the assay on NCI-H460 [5], 97% in the assay on SF-268 [6] and 114% in the assay with MCF7 [7]. Also, the Ki turned out to be 0.27 µM at Thymidylate synthase and 4 µM on Dihydrofolate reductase.

As for `C#CCN(Cc1nc2cc(C(F)(F)F)ccc2nc1-c1ccccc1)c1ccc(Cl)cc1`, the growth at 100 µM in the assay on SF-268 [1] came to 84%; with NCI-H460 [2], 85%; in the assay on MCF7 [3] it was 67%. This molecule came in with a Ki at Dihydrofolate reductase of 4 µM.

At Dihydrofolate reductase, `CN(Cc1nc2cc(C(F)(F)F)ccc2nc1-c1ccccc1)c1ccc(OC(F)(F)F)cc1` had a Ki of 3 µM.

With `COc1ccc(N(C)Cc2nc3cc(C(F)(F)F)ccc3nc2-c2ccccc2)cc1OC`, the results for the growth at 100 µM in the assay on SF-268 [1], in the assay with NCI-H460 [2] and in the assay with MCF7 [3] were 103%, 88% and 54%, respectively. The Ki on Dihydrofolate reductase worked out at 8 µM.

As for `C#CCN(Cc1nc2cc(C(F)(F)F)ccc2nc1-c1ccccc1)c1ccc(CC(=O)OCC)cc1`, the growth at 100 µM was determined as 111% with SF-268 [1], 115% in the assay with NCI-H460 [2] and 106% with MCF7 [3]. The molecule further had an inhibitory constant (Ki) at Dihydrofolate reductase of 3 µM.

`CCOC(=O)CC[C@H](NC(=O)c1ccc(N(C)Cc2nc3cc(C(F)(F)F)ccc3nc2-c2ccccc2)cc1)C(=O)OCC` returned a Ki on Dihydrofolate reductase of 0.2 µM.

With `Cc1ccc(N(C)Cc2nc3cc(C(F)(F)F)ccc3nc2-c2ccccc2)cc1`, the growth at 10 µM in the assay with NCI-H460 [5] was found to be 116%; in the assay on SF-268 [6], 121%; with MCF7 [7] it was 115%. At Dihydrofolate reductase, this molecule came in with a Ki of 11 µM.

With `C#CCN(Cc1nc2cc(C(F)(F)F)ccc2nc1-c1ccccc1)c1ccc(C(F)(F)F)cc1F`, the growth at 100 µM is 110% in the assay on SF-268 [1], 61% in the assay on NCI-H460 [2] and 87% in the assay on MCF7 [3].

On to `C#CCN(Cc1nc2cc(C(F)(F)F)ccc2nc1-c1ccccc1)c1ccccc1Cl`, for which the growth at 100 µM came out at 87% with SF-268 [1], 101% in the assay on NCI-H460 [2] and 102% with MCF7 [3]. In addition, on Dihydrofolate reductase, the inhibition constant Ki was 2 µM.

For the molecule `COc1ccc(N(C)Cc2nc3cc(C(F)(F)F)ccc3nc2-c2ccccc2)cc1`, the growth at 100 µM in the assay on SF-268 [1] is 107%; in the assay with NCI-H460 [2] it was 125%; with MCF7 [3] it was 105%. Moreover, the affinity on Dihydrofolate reductase corresponds to a Ki of 3 µM.

Take `CN(Cc1nc2cc(C(F)(F)F)ccc2nc1-c1ccccc1)c1ccc(Cl)cc1`: the growth at 10 µM in the assay with NCI-H460 [5] amounted to 118%; in the assay with SF-268 [6], 108%; in the assay on MCF7 [7] it was 109%. For the same molecule, on Dihydrofolate reductase, the inhibition constant Ki was found to be 5 µM.

For `CCN(Cc1nc2cc(C(F)(F)F)ccc2nc1-c1ccccc1)c1ccc(Cl)cc1`, the growth at 100 µM is 81% in the assay on SF-268 [1], 68% in the assay on NCI-H460 [2] and 46% with MCF7 [3]. In addition, affinity on Dihydrofolate reductase was put at a Ki of 3 µM.

`CCN(Cc1nc2cc(C(F)(F)F)ccc2nc1-c1ccccc1)c1cc(OC)c(OC)c(OC)c1` showed a Ki on Dihydrofolate reductase of 6 µM.

Take `CCN(Cc1nc2cc(C(F)(F)F)ccc2nc1-c1ccccc1)c1ccc(F)c(F)c1`: the results for the growth at 10 µM in the assay on NCI-H460 [5], in the assay with SF-268 [6] and with MCF7 [7] were 81%, 94% and 73%, respectively. The molecule further gave an inhibition constant Ki on Dihydrofolate reductase of 5 µM.

With `CCOC(=O)Cc1ccc(N(CC)Cc2nc3cc(C(F)(F)F)ccc3nc2-c2ccccc2)cc1`, the Ki at Dihydrofolate reductase turned out to be 3 µM.

In turn, `CCN(Cc1nc2cc(C(F)(F)F)ccc2nc1-c1ccccc1)c1ccc(C)cc1` came in with a Ki at Dihydrofolate reductase of 4 µM.

With `C#CCN(Cc1nc2cc(C(F)(F)F)ccc2nc1-c1ccccc1)c1ccc(OC)cc1`, the growth at 100 µM in the assay on SF-268 [1] is 103%; with NCI-H460 [2] it was 98%; in the assay on MCF7 [3], 82%. Affinity on Dihydrofolate reductase was put at a Ki of 3 µM.

In the case of `C#CCN(Cc1nc2cc(C(F)(F)F)ccc2nc1-c1ccccc1)c1cc(OC)c(OC)c(OC)c1`, the growth at 100 µM was 102% with SF-268 [1], 104% in the assay with NCI-H460 [2] and 64% in the assay with MCF7 [3]. The Ki worked out at 5 µM at Thymidylate synthase and 4 µM on Dihydrofolate reductase.
